Source: PubChem BioAssay (several laboratories)
Most compounds without a hit are left out; they make up all but 6.9% or so of the library.
Pyk2 oligo antag: antagonists of Pyk2 self-association, primary screen, Q293 cells, FERM NanoBiT luminescence, HTS; hits give low values; actives 0.83% (n = 99,000); z-score (the deposit names both 25 µM and 10 µM);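 active means Z-score of -3 or lower, scaled per plate to the spread of control and sample wells; inactive means z-score above -3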;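 further: negative z-score means lost luminescence so less FERM oligomerization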
Target sequence (Q14289 whole entry, looked up): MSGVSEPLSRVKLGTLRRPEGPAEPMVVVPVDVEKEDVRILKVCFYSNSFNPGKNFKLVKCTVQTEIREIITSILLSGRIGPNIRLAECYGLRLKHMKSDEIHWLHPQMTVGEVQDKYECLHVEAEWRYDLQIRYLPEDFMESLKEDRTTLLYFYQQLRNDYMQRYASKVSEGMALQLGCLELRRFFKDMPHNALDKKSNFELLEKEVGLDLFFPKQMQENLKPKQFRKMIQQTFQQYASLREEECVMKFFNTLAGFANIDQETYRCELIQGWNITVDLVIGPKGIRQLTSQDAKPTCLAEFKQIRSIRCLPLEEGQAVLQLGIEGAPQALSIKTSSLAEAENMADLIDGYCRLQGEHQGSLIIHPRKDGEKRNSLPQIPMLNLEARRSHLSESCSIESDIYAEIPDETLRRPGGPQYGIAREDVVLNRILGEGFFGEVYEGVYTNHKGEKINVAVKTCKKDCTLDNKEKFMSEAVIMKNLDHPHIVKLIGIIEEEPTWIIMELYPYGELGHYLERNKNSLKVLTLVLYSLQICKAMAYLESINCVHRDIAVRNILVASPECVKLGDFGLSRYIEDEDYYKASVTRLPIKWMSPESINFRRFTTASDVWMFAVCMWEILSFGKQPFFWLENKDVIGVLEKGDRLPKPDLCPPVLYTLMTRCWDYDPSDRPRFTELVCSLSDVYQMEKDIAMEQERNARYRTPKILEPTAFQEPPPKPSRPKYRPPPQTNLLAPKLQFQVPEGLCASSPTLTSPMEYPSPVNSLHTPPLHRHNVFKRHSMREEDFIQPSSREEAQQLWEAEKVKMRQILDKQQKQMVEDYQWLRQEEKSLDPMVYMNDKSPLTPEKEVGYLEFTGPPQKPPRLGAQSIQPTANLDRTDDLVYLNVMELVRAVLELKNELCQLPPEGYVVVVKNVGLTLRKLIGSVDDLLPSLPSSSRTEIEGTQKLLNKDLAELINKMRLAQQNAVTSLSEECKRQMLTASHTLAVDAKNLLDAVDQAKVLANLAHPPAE
Calb biofilm kill: clotrimazole potentiators killing Candida biofilms, primary screen, with clotrimazole, Alamar Blue; inhibition, % at 6 µM; actives 0.14% (n = 85,000); C. albicans biofilm + clotrimazole;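 active means inhibition above 20%; inactive means inhibition below 20%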;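 further: preformed 24 hr biofilms exposed to compound for 48 hr; 0% = biofilm without compound and 100% = blank killed by clotrimazole plus chlorhexidine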
PostGolgi ctrl: growth inhibition of yeast control strain, primary screen, counter-screen for post-Golgi transport modulator project; efflux-deficient yeast background strain, growth absorbance A615, 16 h; inhibition, % at 10 µM; actives 5% (n = 98,000); AID 738, 2007
tolC growth inh: growth inhibitors of E. coli tolC mutant, primary screen, strain BW25113 ΔtolC::kan, 384-well; actives 2.2% (n = 65,000); growth inhibition, % at 10 µM (by protocol); OD615;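 active means growth inhibition at or above a cutoff equal to the mean over every tested compound plus 3 SD, cut at about 60% in these data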;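 further: growth measured after 20 h incubation at 37 °C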
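Doses: one dose of 10 µM final / Material: E. coli BW25113 ΔtolC::kan, tolC deletion mutant strain / Buffer or medium: LB with kanamycin 50 µg/mL / Evaluation: percent growth inhibition / Detection: optical density read at 615 nm / Incubation: 37 °C, 20 h exposure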
PostGolgi yeast: phenotypic screen on post-Golgi transport, primary screen. post-Golgi transport phenotypic cell assay. inhibition, % at 10 µM. actives 0.9% (n = 98,000);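 further: yeast cells grown in 1536-well plates; yeast grown about 18 h at 30C before absorbance read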
FAK inh: FAK kinase inhibitors, primary screen, biochemical; Focal adhesion kinase 1 (Homo sapiens), Q05397; biochemical FAK kinase activity assay; inhibition, %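 (tested at 7 µM)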; actives 0.84% (n = 97,000); in the data active means inhibition above about 19%;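 further: 0% = DMSO and 100% = reference compound high control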
An asterisk follows results filed as active; . = no result given. Unless noted, no stated cut-off is given here; in the data, active means inhibition above about 30%; inactive means the rest.

SMILES	Pyk2 oligo antag	Calb biofilm kill	PostGolgi ctrl	tolC growth inh	PostGolgi yeast	FAK inh
O=C(O)CCCCCNS(=O)(=O)c1cccc2nsnc12	-0.23	-1	2	.	9	-1
Cn1ccnc1SCC(=O)Nc1ccc2nc(SCC(=O)NC3CC3)sc2c1	.	6	13	-9	-11	4
Brc1ccc(CSc2nnc(-c3ccccn3)n2Cc2ccco2)cc1	-1.5	6	33*	98*	3	4
CCCNS(=O)(=O)c1ccc(C(=O)NCC2CCCO2)cc1 (stereo unspecified)	0.85	-2	-3	-10	-1	2
O=C(COC(=O)c1cc(-c2ccc(Cl)s2)nc2ccccc12)NCc1ccco1	-1	5	33*	.	-9	-2
Cc1ccc(Nc2nc3c(c(=O)[nH]2)CCCC3)cc1	-0.02	2	.	.	.	0
CCCCc1c(C)c(C#N)c2[nH]c3ccccc3n2c1=O	-3	-5	36*	.	6	-1
Cc1cccc(CSc2nnc(NC(=O)c3ccco3)s2)c1	-0.79	15	14	.	-3	-1
CCN(CC)S(=O)(=O)c1cc(-c2nnc(-c3ccc(Br)cc3)o2)ccc1Br	-0.67	3	.	.	.	1
O=C(c1noc2c1CCc1ccccc1-2)N1CCc2ccccc2C1	.	10	33*	87*	1	.
Cc1nc(-c2cccc(S(=O)(=O)N3CCC(C)CC3)c2)cs1	-0.7	0	38*	.	-7	4
COC(=O)c1nn(-c2ccccc2)nc1-c1nn(-c2ccccc2)nc1C(=O)OC	-1.2	5	77*	.	36*	0
Nc1ccccc1-c1nnn(CC(=O)N2CCCc3ccccc32)n1	-0.79	8	.	.	.	-1
O=[N+]([O-])c1cc(C(F)(F)F)ccc1NCCNC(=S)Nc1ccc(Cl)cc1	-1.2	.	91*	.	82*	4
CCOC(=O)Cc1ccc(NS(=O)(=O)c2ccc(SC)cc2)cc1	-0.63	-1	16	70*	13	-1
CCOC(=O)c1nnc(-c2ccccc2)nc1NC	-0.07	.	0	.	19	-9
Cc1nc2sc(C(c3ccc(Cl)cc3)N3CCN(c4ccccc4F)CC3)c(O)n2n1 (stereo unspecified)	-1.6	.	32*	16	2	-3
Cn1c(=O)c2cc(S(=O)(=O)NCCC(=O)Nc3ccc(Cl)cc3)ccc2n(C)c1=O	0.16	.	-3	-17	12	-5
Cc1ccc(NC(=O)N2CCC(c3nc4c(nnn4Cc4cccc(Cl)c4)c(=O)[nH]3)CC2)cc1	-0.23	4	-1	99*	-4	4
O=C(CSc1nn(-c2ccccc2)c(=S)s1)NC(=O)NCc1ccco1	-1	7	-1	.	-2	0
CC(C)Oc1ccc(C2CNC(=O)C2)cc1 (stereo unspecified)	.	2	33*	1	-5	.
CCOC(=O)c1ccc(NS(=O)(=O)c2ccc(SC)cc2)cc1	-2.8	.	18	70*	-14	-3
Nc1ccc(SC(F)(F)F)cc1C(=O)c1ccccc1	-1.4	-3	16	6	-8	9
CCOC(=O)c1c(C)c(C(=O)N2CCN(c3cccc(Cl)c3)CC2)c(C)n1C	-0.12	7	27	48	-29	1
CC(=O)NC(CCS(C)(=O)=O)C(=O)Nc1nccs1 (stereo unspecified)	0.78	4	10	-18	-4	0
SMILES	Pyk2 oligo antag	Calb biofilm kill	PostGolgi ctrl	tolC growth inh	PostGolgi yeast	FAK inh
O=C(Nc1ccc(N2CCOCC2)c(C(=O)O)c1)c1ccco1	.	.	3	.	8	-1
CC(C)NC(=S)N/N=C1\CCCCC1C1CCCCC1 (stereo unspecified)	1.4	.	30*	.	-5	-1
CCOc1cc2[nH]c(=S)n(CCC(=O)NCc3ccc(OC)cc3)c(=O)c2cc1OCC	-0.39	.	10	.	-6	3
Cc1cc(=O)oc2cc(OCC(=O)NCCCN3CCOCC3)ccc12	0.08	-4	7	-10	2	1
COc1ccc(NC(=O)c2cc(-c3cc(C)cc(C)c3O)n[nH]2)cc1Cl	0.89	-1	10	96*	28	-4
COc1ccc(OCc2nnc(SC3CCOC3=O)n2-c2ccccc2)cc1 (stereo unspecified)	0.82	7	-3	6	-1	2
CCCc1nc(SCC(=O)N2CCCc3ccccc32)c2c(=O)n(C)c(=O)n(C)c2n1	.	.	37*	78*	49*	-2
CC(C)c1nc(SCC(=O)Nc2ccc(N3CCOCC3)cc2)c2ccccc2n1	-0.28	6	.	.	.	34*
O=C(Cc1cccc2ccccc12)N/N=C/c1ccc(Sc2nc3ccccc3s2)o1	-0.11	.	35*	.	7	-5
O=C(NCc1cccnc1)/C(=C\c1ccc(-c2cccc(Cl)c2)o1)S(=O)(=O)c1ccccc1	-1.4	.	.	.	.	.
Fc1cccc(Cl)c1CSc1nnc(COc2cccc3cccnc23)o1	0.53	5	62*	57	4	0
CC(=O)C1=C(O)C(=O)N(c2ccc(Br)cn2)C1c1ccccc1F (stereo unspecified)	-0.39	7	19	3	3	-3
CSC1CCCCC1(O)CSc1nc2ccccc2o1 (stereo unspecified)	-0.33	8	19	23	3	2
COc1cccc(C(=O)N(Cc2ccc3c(c2)OCO3)Cc2nc3ccccc3c(=O)[nH]2)c1	-3.4*	5	4	-2	-11	4
c1ccc(CCn2nnnc2C(c2cccnc2)N2CCN(c3ccccc3)CC2)cc1 (stereo unspecified)	-2	3	43*	20	62*	0
CCc1ccc2c(c1)/C(=C/C(=O)c1cccs1)C(=O)N2	-1.4	7	87*	.	76*	2
CCC(c1nnnn1C1CCCC1)N1CCN(c2ccccc2F)CC1 (stereo unspecified)	0.03	-2	27	7	2	2
Cc1ccc(CNC(=O)CSCC(=O)O)cc1	0.12	4	41*	.	4	-1
CCn1cnc2sc(C)c(C)c2c1=O	.	.	32*	.	12	1
Cc1cccc(Cn2c(N(C)Cc3ccccc3)nc3c2c(=O)[nH]c(=O)n3C)c1	.	14	47*	33	-5	7
CC1Cc2ccccc2N1C(=O)COc1nc2ccccc2nc1N1CCOCC1 (stereo unspecified)	-1.9	0	12	24	-5	0
O=S(=O)(c1ccc2c(c1)OCCO2)N1CCC(c2nc3ccc(Cl)cc3[nH]2)CC1	-3.4*	-1	-4	38	-6	3
N#CCCn1c2ccccc2c2nc3ccccc3nc21	-0.32	-1	-5	19	7	7
Cc1ccc(-c2nnn(CC(=O)N(c3ccccc3F)C(C(=O)NC3CCCC3)c3ccco3)n2)o1 (stereo unspecified)	-0.55	5	17	7	-1	.
Cc1ccc(NC(=O)c2nnn(-c3cc(C)cc(C)c3)c2N)cc1	-1.9	-5	5	67*	-10	0
CCOC(=O)CNC(=O)CN1C(=O)CCS(=O)(=O)c2ccccc21	0.55	6	6	-3	4	-4
